Source: ChEMBL document CHEMBL4261487, “Small structural changes of the imidazopyridine diacylglycerol acyltransferase 2 (DGAT2) inhibitors produce an improved safety profile” (Medchemcomm, 2017)
Blank lines part the entries; values can stand above or below the molecule they belong to.

Columns and labels:
UGT = experiment: Drug metabolism in human liver microsomes assessed as UGT-mediated glucuronidation by measuring clearance rate; assay type: ADME; conditions: liver microsomes, read-out: CLH
CYP3A4 = CYP3A4 (Homo sapiens, UniProt P08684); experiment: Drug metabolism in human liver microsomes assessed as CYP3A4-mediated oxidative metabolism by measuring clearance rate; assay type: ADME; conditions: liver microsomes, read-out: CLH
Rattus norvegicus [1] = experiment: Unbound Cmax in Wistar Han IGS rat at 10 mg/kg, po qd administered for 14 days; assay type: ADME, organism-based; conditions: in vivo, 336 h
Outline: (§1)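 Wistar Han rats were dosed orally once daily for 14 days (exploratory, 5/sex/dose) or 1 month (toxicity, 10/sex/dose). Toxicokinetic satellite animals (3–4/sex/dose) were used, and steady-state systemic exposure is given as the mean of male and female values combined.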

Rattus norvegicus [2] = experiment: Unbound Cmax in Wistar Han IGS rat at 100 mg/kg, po qd administered for 14 days; assay type: ADME, organism-based; conditions: in vivo, 336 h; outline: as §1
Rattus norvegicus [3] = experiment: Unbound AUC in Wistar Han IGS rat at 500 mg/kg, po qd administered for 14 days; assay type: ADME, organism-based; conditions: in vivo, 336 h; outline: as §1
Rattus norvegicus [4] = experiment: Toxicity in Wistar Han IGS rat at 100 mg/kg, po qd administered for 14 days; assay type: organism-based; conditions: in vivo, 336 h
Outline: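 Wistar Han rats, daily oral dosing for 14 days (5/sex/dose) or 1 month (10/sex/dose); microscopic findings reported as incidence by sex, plus organ weights.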

Canis familiaris [5] = experiment: Toxicity in telemetered beagle dog assessed as increase in systolic pressure at 10 mg/kg administered via oral gavage measured over 24 hrs; assay type: organism-based, Canis lupus familiaris; conditions: in vivo
Rattus norvegicus [6] = experiment: Unbound Cmax in Wistar Han IGS rat at 30 mg/kg, po qd administered for 1 month; assay type: ADME, organism-based; conditions: in vivo; outline: as §1
Rattus norvegicus [7] = experiment: Unbound Cmax in Wistar Han IGS rat at 60 mg/kg, po qd administered for 1 month; assay type: ADME, organism-based; conditions: in vivo; outline: as §1
Rattus norvegicus [8] = experiment: Unbound AUC in Wistar Han IGS rat at 30 mg/kg, po qd administered for 1 month; assay type: ADME, organism-based; conditions: in vivo; outline: as §1
Canis familiaris [9] = experiment: Unbound Cmax in beagle dog […] at 75 mg/kg, po qd administered for 14 days; assay type: ADME, organism-based, Canis lupus familiaris; conditions: in vivo, 336 h
Outline: (§2)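 Exploratory 14-day dog toxicity study with daily oral dosing. Toxicokinetic exposure is reported as the mean with male and female systemic values combined.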

Canis familiaris [10] = experiment: Unbound Cmax in beagle dog […] at 300 mg/kg, po qd administered for 14 days; assay type: ADME, organism-based, Canis lupus familiaris; conditions: in vivo, 336 h; outline: as §2
Canis familiaris [11] = experiment: Unbound Cmax in beagle dog at 2 mg/kg, po qd administered for 1 month; assay type: ADME, organism-based, Canis lupus familiaris; conditions: in vivo
Outline: (§3)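 Beagle dogs were dosed orally once daily in a 14-day exploratory study or 1-month toxicity studies. Steady-state systemic exposure over the 24 h dosing interval is reported as the mean of male and female values combined.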

Canis familiaris [12] = experiment: Unbound Cmax in beagle dog at 5 mg/kg, po qd administered for 1 month; assay type: ADME, organism-based, Canis lupus familiaris; conditions: in vivo
Outline: (§4)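 One-month dog toxicity study with once-daily oral dosing. Toxicity groups were 2/sex/dose, and unbound peak exposure was taken from toxicokinetic sampling.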

Canis familiaris [13] = experiment: Unbound Cmax in beagle dog at 10 mg/kg, po qd administered for 1 month; assay type: ADME, organism-based, Canis lupus familiaris; conditions: in vivo; outline: as §3
Canis familiaris [14] = experiment: Unbound AUC in beagle dog at 5 mg/kg, po qd administered for 1 month; assay type: ADME, organism-based, Canis lupus familiaris; conditions: in vivo; outline: as §3
Canis familiaris [15] = experiment: Unbound AUC in beagle dog at 10 mg/kg, po qd administered for 1 month; assay type: ADME, organism-based, Canis lupus familiaris; conditions: in vivo; outline: as §3
Canis familiaris [16] = experiment: Unbound AUC in beagle dog at 50 mg/kg, po qd administered for 1 month; assay type: ADME, organism-based, Canis lupus familiaris; conditions: in vivo; outline: as §3
Canis familiaris [17] = experiment: Unbound AUC in beagle dog at 100 to 150 mg/kg, po qd administered for 1 month; assay type: ADME, organism-based, Canis lupus familiaris; conditions: in vivo; outline: as §3
Canis familiaris [18] = experiment: Toxicity in telemetered beagle dog assessed as multiple bouts of emesis at 75 mg/kg administered via oral gavage measured within 4 hrs of dosing; assay type: organism-based, Canis lupus familiaris; conditions: in vivo
Canis familiaris [19] = experiment: Toxicity in beagle dog assessed as body weight gain at 100 mg/kg, po qd administered starting on day 11 post 150 mg/kg dosing period and continuing for 20 days; assay type: organism-based, Canis lupus familiaris; conditions: in vivo, 480 h
Canis familiaris [20] = experiment: In vivo inhibition of DGAT2 in beagle dog assessed as coverage of in vitro IC50 for dog DGAT2 at 75 mg/kg, po qd administered for 14 days; assay type: functional, Canis lupus familiaris; design: scale not given: the % may be the effect or the level left
Outline: (§5)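 Beagle dogs, once-daily oral dosing for 14 days or 1 month; systemic exposure with sexes combined; coverage is the average % above dog DGAT2 IC50 at steady state over the 24 h dosing interval.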

Canis familiaris [21] = experiment: In vivo inhibition of DGAT2 in beagle dog assessed as coverage of in vitro IC50 for dog DGAT2 at 10 mg/kg, po qd administered for 1 month; assay type: functional, Canis lupus familiaris; design: scale not given: the % may be the effect or the level left; outline: as §5
Canis familiaris [22] = experiment: Unbound Cmax in telemetered beagle dog at 25 mg/kg administered via oral gavage measured over 24 hrs; assay type: ADME, organism-based, Canis lupus familiaris; conditions: in vivo
Outline: (§6)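 Telemetered Beagle dogs given oral doses, with blood pressure and heart rate monitored after dosing alongside plasma exposure.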

Canis familiaris [23] = experiment: Toxicity in telemetered beagle dog assessed as increase in heart rate at 25 mg/kg administered via oral gavage measured over 24 hrs; assay type: organism-based, Canis lupus familiaris; conditions: in vivo
Canis familiaris [24] = experiment: Toxicity in telemetered beagle dog assessed as increase in heart rate at 75 mg/kg administered via oral gavage measured over 24 hrs; assay type: organism-based, Canis lupus familiaris; conditions: in vivo
[25] = target: T1, Diacylglycerol O-acyltransferase 2 (Rattus norvegicus, UniProt Q5FVP8); experiment: Inhibition of rat DGAT2
T1 sequence (Q5FVP8 whole entry): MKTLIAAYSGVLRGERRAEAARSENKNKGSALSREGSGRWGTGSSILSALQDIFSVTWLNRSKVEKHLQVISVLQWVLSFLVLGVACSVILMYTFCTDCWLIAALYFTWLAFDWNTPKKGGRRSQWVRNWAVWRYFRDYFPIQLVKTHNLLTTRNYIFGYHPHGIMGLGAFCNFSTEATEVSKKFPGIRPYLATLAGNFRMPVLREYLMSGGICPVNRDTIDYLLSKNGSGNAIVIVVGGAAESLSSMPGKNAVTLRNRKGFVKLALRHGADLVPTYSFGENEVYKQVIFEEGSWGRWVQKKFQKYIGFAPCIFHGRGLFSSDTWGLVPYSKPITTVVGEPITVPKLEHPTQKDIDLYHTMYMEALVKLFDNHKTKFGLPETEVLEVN

[26] = Apparent permeability of the compound at pH 7.4; assay type: ADME; conditions: not told
[27] = Half life in beagle dog at 1 mg/kg, iv; assay type: ADME, organism-based, Canis lupus familiaris; conditions: in vivo
[28] = Volume of distribution at steady state in beagle dog at 1 mg/kg, iv; assay type: ADME, organism-based, Canis lupus familiaris; conditions: in vivo, read-out: Vdss
Outline: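 Male Beagle dogs, single iv dose, crystalline form of compound; value is the mean of two experiments.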

Canis familiaris [29] = experiment: Unbound Cmax in beagle dog at 3 mg/kg, po qd administered for 1 month; assay type: ADME, organism-based, Canis lupus familiaris; conditions: in vivo; outline: as §4
Canis familiaris [30] = experiment: Unbound AUC in beagle dog at 30 mg/kg, po qd administered for 1 month; assay type: ADME, organism-based, Canis lupus familiaris; conditions: in vivo; outline: as §3
Canis familiaris [31] = experiment: In vivo inhibition of DGAT2 in beagle dog assessed as coverage of in vitro IC50 for dog DGAT2 at 30 mg/kg, po qd administered for 1 month; assay type: functional, Canis lupus familiaris; design: scale not given: the % may be the effect or the level left; outline: as §5
Canis familiaris [32] = experiment: Unbound Cmax in telemetered beagle dog at 50 mg/kg administered via oral gavage measured over 24 hrs; assay type: ADME, organism-based, Canis lupus familiaris; conditions: in vivo; outline: as §6
Canis familiaris [33] = experiment: Toxicity in telemetered beagle dog assessed as increase in heart rate at 25 mg/kg administered via oral gavage measured during 4 hrs of post dosing; assay type: organism-based, Canis lupus familiaris; conditions: in vivo
Canis familiaris [34] = experiment: Toxicity in telemetered beagle dog assessed as increase in systolic pressure at 5 mg/kg administered via oral gavage measured during 4 hrs of post dosing; assay type: organism-based, Canis lupus familiaris; conditions: in vivo

CYP3A4, sequence (P08684 whole entry): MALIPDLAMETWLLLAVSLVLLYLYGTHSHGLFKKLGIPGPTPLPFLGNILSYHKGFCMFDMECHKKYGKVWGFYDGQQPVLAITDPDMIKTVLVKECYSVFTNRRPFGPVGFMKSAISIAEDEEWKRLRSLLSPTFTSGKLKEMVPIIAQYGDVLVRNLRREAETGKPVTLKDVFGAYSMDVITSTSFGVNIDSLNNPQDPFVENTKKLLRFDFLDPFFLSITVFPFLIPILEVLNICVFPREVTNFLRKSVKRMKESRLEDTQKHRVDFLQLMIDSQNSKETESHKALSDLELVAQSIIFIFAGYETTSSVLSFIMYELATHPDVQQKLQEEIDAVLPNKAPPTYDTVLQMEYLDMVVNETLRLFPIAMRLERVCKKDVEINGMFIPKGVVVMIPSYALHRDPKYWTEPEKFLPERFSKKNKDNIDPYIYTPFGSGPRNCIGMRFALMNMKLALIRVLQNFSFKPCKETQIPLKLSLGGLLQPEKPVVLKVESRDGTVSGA

Structure (SMILES): CS(=O)(=O)O.O=C([C@@H]1CCCN(c2ccc3nc(C4(n5cc(Cl)cn5)CC4)[nH]c3n2)C1)N1CCCC1
microsomal CLint (UGT): < 1.9 µL/min/mg | microsomal CLint (CYP3A4): 23.7 µL/min/mg | fCmax (Rattus norvegicus [1]): 390 nM | fCmax (Rattus norvegicus [2]): 4.65 µM | fAUC (Rattus norvegicus [3]): 88300 ng·h/mL | Activity (Rattus norvegicus [4]): Non-Toxic | Activity (Canis familiaris [5]): 3 mmHg | fCmax (Rattus norvegicus [6]): 2020 nM | fCmax (Rattus norvegicus [7]): 5.47 µM | fAUC (Rattus norvegicus [8]): 4630 ng·h/mL | fCmax (Canis familiaris [9]): 6.54 µM | fCmax (Canis familiaris [10]): 15.3 µM | fCmax (Canis familiaris [11]): 305 nM | fCmax (Canis familiaris [12]): 1010 nM | fCmax (Canis familiaris [13]): 2030 nM | fAUC (Canis familiaris [14]): 1120 ng·h/mL | fAUC (Canis familiaris [15]): 5280 ng·h/mL | fAUC (Canis familiaris [16]): 57500 ng·h/mL | fAUC (Canis familiaris [17]): 92600 ng·h/mL | Activity (Canis familiaris [18]): Toxic | Activity (Canis familiaris [19]): Non-Toxic | Activity (Canis familiaris [20]): 99% | Activity (Canis familiaris [21]): 97% | fCmax (Canis familiaris [22]): 4.06 µM | Activity (Canis familiaris [23]): 6 to 20 bpm | Activity (Canis familiaris [24]): 8 to 30 bpm

microsomal CLint (UGT): 10.8 µL/min/mg | microsomal CLint (CYP3A4): 27.5 µL/min/mg | IC50 [25]: 155 nM | Papp [26]: 13.1 ×10⁻⁶ cm/s | half-life [27]: 3.2 h | Vd [28]: 0.54 L/kg | fCmax (Canis familiaris [13]): 1270 nM | fAUC (Canis familiaris [15]): 2680 ng·h/mL | fCmax (Canis familiaris [29]): 454 nM | fAUC (Canis familiaris [30]): 9530 ng·h/mL
Structure (SMILES): C[C@@H](c1nc2ccc(N3CCC[C@@H](C(=O)N4CCCC4)C3)nc2[nH]1)n1cc(Cl)cn1
Activity (Canis familiaris [21]): 86% | Activity (Canis familiaris [31]): 96% | fCmax (Canis familiaris [22]): 2.14 µM | fCmax (Canis familiaris [32]): 4.7 µM | Activity (Canis familiaris [33]): 10 bpm | Activity (Canis familiaris [34]): 4 to 6 mmHg
